Assay results published in ChEMBL document CHEMBL3774324, “iPSC Neuronal Assay Identifies Amaryllidaceae Pharmacophore with Multiple Effects against Herpesvirus Infections” (ACS Med Chem Lett, 2016).
The source made the active and inactive calls. The rule behind the calls is not given here.

Assays:
Human alphaherpesvirus 1 [1] = assay: Antiviral activity against HSV1 KOS ATCC VR1493 infected in human iPSC cells assessed as reduction in EGFP-positive cells at 10 uM treated at 2 hrs post infection measured 24 hrs post infection by flow cytometric analysis relative to control; format: functional
How it was run: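 Human iPSC-derived neurons infected with engineered EGFP HSV-1 at MOI 0.3 and treated with 10 μM at 2 hpi (DMSO vehicle). Percentage of EGFP+ cells measured by flow cytometry at 24 hpi relative to untreated infected cultures. Average of three independent experiments, SD.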

Human alphaherpesvirus 1 [2] = assay: Antiviral activity against HSV1 KOS ATCC VR1493 infected in African green monkey Vero cells assessed as reduction in virus yield at 10 uM treated at 2 hrs post infection measured 48 hrs post infection by flow cytometric analysis relative to control; format: functional, organism-based
Human alphaherpesvirus 1 [3] = assay: Antiviral activity against HSV1 KOS ATCC VR1493 infected in human iPSC cells assessed as viral DNA replication at 10 uM measured 24 hrs post infection by FISH analysis; format: functional, organism-based
How it was run: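 HSV-1-infected iPSC-neurons (MOI 0.3), treated with 10 μM at 2 hpi. Fluorescent in situ hybridisation with HSV-1 DNA probe to detect viral DNA replication at 24 hpi.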

Human alphaherpesvirus 1 [4] = assay: Antiviral activity against HSV1 KOS ATCC VR1493 infected in human iPSC cells assessed as reduction in virus yield at 10 uM treated at 2 hrs post infection measured 48 hrs post infection by flow cytometric analysis relative to control; format: functional, organism-based
Human alphaherpesvirus 1 [5] = assay: Antiviral activity against HSV1 KOS ATCC VR1493 infected in African green monkey Vero cells assessed as reduction in EGFP-positive cells at 10 uM treated at 2 hrs post infection measured 24 hrs post infection by flow cytometric analysis relative to control; format: functional
How it was run: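 Vero cells infected with EGFP-expressing HSV-1 at MOI 1, then given medium with 10 μM test agent (DMSO vehicle) at 2 hpi. Percentage of EGFP+ cells read by flow cytometry at 24 hpi against untreated infected cultures. Mean of three independent experiments, SD.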

[6] = Cytotoxicity against human ARPE19 cells assessed as cell viability at 0.1 to 50 uM after 24 to 48 hrs by live/dead fixable viability dye-based flow cytometric analysis; conditions: arpe-19, 50 µM
Human alphaherpesvirus 1 [7] = assay: Antiviral activity against HSV1 KOS ATCC VR1493 infected in human iPSC cells assessed as reduction in expression of ICP4 gene at 50 uM measured 24 hrs post infection by RT-qPCR analysis; format: functional, organism-based
How it was run: (§1)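 Human iPSC-derived neurons were infected with engineered HSV-1 at MOI 0.3 and treated 2 hpi (DMSO vehicle). RNA was taken 24 hpi, and viral ICP4 and viral DNA polymerase transcripts were quantified by RT-qPCR relative to infected untreated cells.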

Human alphaherpesvirus 1 [8] = assay: Antiviral activity against HSV1 KOS ATCC VR1493 infected in human iPSC-derived neurons assessed as reduction in EGFP-positive cells treated at 2 hrs post infection measured 24 hrs post infection by flow cytometric analysis; conditions: Human alphaherpesvirus 1, KOS ATCC VR1493, iPSC-derived neurons
Human alphaherpesvirus 1 [9] = assay: Antiviral activity against HSV1 KOS ATCC VR1493 infected in human iPSC cells assessed as reduction in expression of ICP4 at 50 uM measured 24 hrs post infection by western blot analysis; format: functional, organism-based
Human alphaherpesvirus 1 [10] = assay: Antiviral activity against HSV1 KOS ATCC VR1493 infected in African green monkey Vero cells assessed as viral titre at 50 uM treated at 2 hrs post infection measured 48 hrs post infection by […] relative to control; format: functional
Human alphaherpesvirus 1 [11] = assay: Antiviral activity against HSV1 KOS ATCC VR1493 infected in human iPSC cells assessed as viral DNA replication at 50 uM measured 24 hrs post infection by FISH analysis; format: functional, organism-based
How it was run: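 iPSC-derived neurons were infected with engineered HSV-1 at MOI 0.3 and given drug 2 hpi. Viral DNA replication was scored by fluorescent in situ hybridization with an HSV-1 DNA probe, counting hybridizing signals.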

[12] = Cytotoxicity against human iPSC cells assessed as cell viability at 0.1 to 50 uM after 24 to 48 hrs by live/dead fixable viability dye-based flow cytometric analysis
How it was run: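 Viability of iPSC-neurons exposed to test agent over 100 nM to 50 μM.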

Human alphaherpesvirus 1 [13] = assay: Antiviral activity against HSV1 KOS ATCC VR1493 infected in human iPSC cells assessed as reduction in expression of DNA polymerase gene at 50 uM measured 24 hrs post infection by RT-qPCR analysis; format: functional, organism-based; how it was run: as §1
Human alphaherpesvirus 1 [14] = assay: Induction of sodium butyrate-induced reactivation of HSV1 KOS ATCC VR1493 infected in human iPSC cells assessed as increase in EGFP-positive cells at 10 uM measured after 5 days of withdrawal in presence of IFN-alpha by flow cytometric analysis relative to 5BVdU/[…]-treated cells; format: functional
Human alphaherpesvirus 1 [15] = assay: Induction of sodium butyrate-induced reactivation of HSV1 KOS ATCC VR1493 infected in human iPSC cells assessed as decrease in EGFP/RFP MFI at 10 uM measured after 5 days of withdrawal relative to 5BVdU/IFN-alpha-treated cells; format: functional, organism-based
Human alphaherpesvirus 1 [16] = assay: Induction of sodium butyrate-induced reactivation of HSV1 KOS ATCC VR1493 infected in human iPSC cells assessed as reduction in EGFP/RFP-positive cells at 10 uM measured after 5 days of withdrawal by flow cytometric analysis relative to 5BVdU/[…]-treated cells; format: functional, organism-based
Human alphaherpesvirus 3 [17] = assay: Antiviral activity against VZV infected in human ARPE19 cells at 10 uM treated at 2 hrs post infection measured 48 hrs post infection by luciferase assay relative to control; format: functional
How it was run: (§2)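 ARPE-19 retinal pigment epithelial cells infected with VZV carrying luciferase under the late ORF9 promoter at 1000 PFU/well. Compound added 2 hpi. Luciferase counts per second read at 48 hpi.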

Human alphaherpesvirus 1 [18] = assay: Induction of sodium butyrate-induced reactivation of HSV1 KOS ATCC VR1493 infected in human iPSC cells assessed as reduction in EGFP/RFP-positive cells at 10 uM measured after 5 days of withdrawal in presence of IFN-alpha by flow cytometric analysis relative to 5BVdU/[…]-treated cells; format: functional, organism-based
Human alphaherpesvirus 1 [19] = assay: Induction of sodium butyrate-induced reactivation of HSV1 KOS ATCC VR1493 infected in human iPSC cells assessed as decrease in EGFP MFI at 10 uM measured after 5 days of withdrawal relative to 5BVdU/IFN-alpha-treated cells; format: functional
Human alphaherpesvirus 1 [20] = assay: Induction of sodium butyrate-induced reactivation of HSV1 KOS ATCC VR1493 infected in human iPSC cells assessed as decrease in EGFP/RFP MFI at 10 uM measured after 5 days of withdrawal in presence of IFN-alpha relative to 5BVdU/IFN-alpha-treated cells; format: functional, organism-based
Human alphaherpesvirus 1 [21] = assay: Induction of sodium butyrate-induced reactivation of HSV1 KOS ATCC VR1493 infected in human iPSC cells assessed as increase in EGFP-positive cells at 10 uM measured after 5 days of withdrawal by flow cytometric analysis relative to 5BVdU/IFN-alpha-treated cells; format: functional
Human alphaherpesvirus 3 [22] = assay: Antiviral activity against VZV infected in human ARPE19 cells treated at 2 hrs post infection measured 48 hrs post infection by luciferase assay; format: functional, organism-based; conditions: Human alphaherpesvirus 3, ARPE-19; how it was run: as §2
Human alphaherpesvirus 1 [23] = assay: Antiviral activity against HSV1 KOS ATCC VR1493 infected in human iPSC cells assessed as reduction in viral DNA copy at 10 uM measured 24 hrs post infection by RT-qPCR analysis relative to control; format: functional
How it was run: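 iPSC-neurons infected with HSV-1 (MOI 0.3) and treated with 10 μM at 2 hpi. DNA extracted at 24 hpi. Viral DNA copy number measured by qPCR relative to infected untreated cells.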

Human alphaherpesvirus 1 [24] = assay: Antiviral activity against HSV1 KOS ATCC VR1493 infected in human iPSC cells assessed as reduction in expression of ICP4 gene at 10 uM measured 24 hrs post infection by RT-qPCR analysis; format: functional, organism-based
How it was run: (§3)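 iPSC-neurons infected with HSV-1 (MOI 0.3) and treated with 10 μM at 2 hpi. RT-qPCR of ICP4 and viral DNA polymerase transcripts at 24 hpi.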

Human alphaherpesvirus 1 [25] = assay: Antiviral activity against HSV1 KOS ATCC VR1493 infected in human iPSC cells assessed as reduction in expression of DNA polymerase gene at 10 uM measured 24 hrs post infection by RT-qPCR analysis; format: functional, organism-based; how it was run: as §3
Human alphaherpesvirus 1 [26] = assay: Antiviral activity against HSV1 KOS ATCC VR1493 infected in human iPSC cells assessed as reduction in expression of ICP4 at 10 uM measured 24 hrs post infection by western blot analysis; format: functional, organism-based
Human alphaherpesvirus 1 [27] = assay: Induction of sodium butyrate-induced reactivation of HSV1 KOS ATCC VR1493 infected in human iPSC cells assessed as decrease in EGFP MFI at 10 uM measured after 5 days of withdrawal in presence of IFN-alpha relative to 5BVdU/IFN-alpha-treated cells; format: functional

SMILES: O=C1N[C@H]2[C@H](O)[C@H](O)[C@@H](O)[C@H](O)[C@@H]2c2cc3c(c(O)c21)OCO3 [PANCRATISTATIN]
- fold change (FC) (Human alphaherpesvirus 1 [1]): 62
- Activity (Human alphaherpesvirus 1 [2]): Active
- Activity (Human alphaherpesvirus 1 [3]): Active
- Activity (Human alphaherpesvirus 1 [4]): Active
- fold change (FC) (Human alphaherpesvirus 1 [5]): 8.3

SMILES: O=C1N[C@H]2[C@H](O)[C@@H](O)[C@@H](O)C[C@@H]2c2cc3c(cc21)OCO3
- Activity (Human alphaherpesvirus 1 [2]): inactive
- Activity (Human alphaherpesvirus 1 [3]): inactive
- Activity (Human alphaherpesvirus 1 [5]): inactive

SMILES: Nc1nc2c(ncn2COCCO)c(=O)[nH]1 [ACYCLOVIR]
- Activity [6]: Non-toxic
- Activity (Human alphaherpesvirus 1 [7]): Active
- EC50 (Human alphaherpesvirus 1 [8]): 70 nM
- Activity (Human alphaherpesvirus 1 [9]): Active
- Activity (Human alphaherpesvirus 1 [10]): 33.3 PFU/ml
- Activity (Human alphaherpesvirus 1 [11]): Active
- Activity [12]: Non-toxic
- Activity (Human alphaherpesvirus 1 [13]): Active

SMILES: O=C1N[C@@H]2C(=C[C@H](O)[C@@H](O)[C@H]2O)c2cc3c(c(O)c21)OCO3 [NARCICLASINE]
- fold change (FC) (Human alphaherpesvirus 1 [1]): 69
- Activity (Human alphaherpesvirus 1 [2]): Active
- Activity (Human alphaherpesvirus 1 [3]): Active
- Activity (Human alphaherpesvirus 1 [4]): Active
- fold change (FC) (Human alphaherpesvirus 1 [5]): 10.6

SMILES: O=C1N[C@H]2[C@H](O)[C@H](O)[C@@H](O)C[C@@H]2c2cc3c(cc21)OCO3
- fold change (FC) (Human alphaherpesvirus 1 [14]): 2.1
- Activity (Human alphaherpesvirus 1 [15]): Active
- fold change (FC) (Human alphaherpesvirus 1 [1]): 28
- Activity (Human alphaherpesvirus 1 [2]): Active
- Activity (Human alphaherpesvirus 1 [16]): Active
- fold change (FC) (Human alphaherpesvirus 3 [17]): 220
- Activity [6]: Non-toxic
- Activity (Human alphaherpesvirus 1 [18]): Active
- fold change (FC) (Human alphaherpesvirus 1 [19]): 1.6
- Activity (Human alphaherpesvirus 1 [20]): Active
- Activity (Human alphaherpesvirus 1 [3]): Active
- EC50 (Human alphaherpesvirus 1 [8]): 100 nM
- fold change (FC) (Human alphaherpesvirus 1 [21]): 2.9
- EC50 (Human alphaherpesvirus 3 [22]): 150 nM
- fold change (FC) (Human alphaherpesvirus 1 [23]): >1800
- Activity (Human alphaherpesvirus 1 [4]): Active
- Activity (Human alphaherpesvirus 1 [24]): Active
- Activity [12]: Non-toxic
- Activity (Human alphaherpesvirus 1 [25]): Active
- Activity (Human alphaherpesvirus 1 [26]): Active
- fold change (FC) (Human alphaherpesvirus 1 [5]): 19.6
- fold change (FC) (Human alphaherpesvirus 1 [27]): 2.5

SMILES: COC(=O)N[C@H]1C(=O)C[C@@H](O)C[C@@H]1c1ccc2c(c1)OCO2
- Activity (Human alphaherpesvirus 1 [2]): inactive
- Activity (Human alphaherpesvirus 1 [3]): inactive
- Activity (Human alphaherpesvirus 1 [5]): inactive

SMILES: O=C1N[C@H]2[C@H](O)C[C@@H](O)C[C@@H]2c2cc3c(cc21)OCO3
- Activity (Human alphaherpesvirus 1 [2]): inactive
- Activity (Human alphaherpesvirus 1 [3]): inactive
- Activity (Human alphaherpesvirus 1 [5]): inactive
